# Measurements: ChEMBL document CHEMBL1128569, “N-acyl-2-substituted-1,3-thiazolidines, a new class of non-narcotic antitussive agents: studies leading to the discovery of ethyl 2-[(2-methoxyphenoxy)methyl]-beta-oxothiazolidine-3-propanoate” (J Med Chem, 1995)
# Tests used:
# Cavia porcellus [1] = assay: Antitussive activity by inhibition of irritant citric acid aerosol-induced coughing in guinea pig upon oral administration.; assay type: functional
# Procedure, shortened: (§1)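 Male guinea pigs (350-400 g) exposed in a box to 7.5% citric acid aerosol for 5 min, and coughs counted as the basal value. Next day, after overnight fasting, animals (6-8/dose) were gavaged with compound in water or 0.5% methyl cellulose (2 mL/kg) 1 h before re-exposure. Activity is the reduction in coughs versus the basal count. ED50 is the dose giving 50% reduction (Cochran and Snedecor).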
# [2] = Acute toxicity was determined in mice upon peroral administration; assay type: organism-based; conditions: mouse, in vivo, po
# Procedure, shortened: (§2)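 Swiss mice of both sexes, groups of six, dosed by gavage at several doses up to 1000 mg/kg. Compound dissolved in water or suspended in 0.5% carboxymethyl cellulose, 10 mL/kg. Deaths recorded over 1-7 days. LD50 obtained by logit transformation.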
# Cavia porcellus [3] = assay: Antitussive activity was evaluated by inhibition of irritant electrically-induced coughing in guinea pig trachea upon oral administration at 30 mg/kg; assay type: functional
# Procedure, shortened: (§3)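 Guinea pigs under ketamine (10 mg/kg im) and xylazine (3 mg/kg im) anaesthesia, with an electrode wrapped around the trachea about 1.5 cm above the bifurcation and an indifferent electrode on the dorsal skin. Coughs during stimulation counted as the basal value. Groups of 6-8/dose were gavaged with compound in water or 0.5% methyl cellulose (2 mL/kg). Activity is the cough reduction versus basal. ED50 is the dose giving 50% reduction.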
# Cavia porcellus [4] = assay: Antitussive activity was evaluated by inhibition of irritant aerosol-induced coughing by (po) administration of 30 mg/kg in guinea pig; assay type: functional; procedure, shortened: as §1
# [5] = Lethality in mice following p.o. administration.; assay type: ADME, organism-based; conditions: mouse, in vivo, po; procedure, shortened: as §2
# Cavia porcellus [6] = assay: Inhibition of irritant electrically-induced coughing in guinea pig trachea following p.o. administration.; assay type: functional; conditions: po; procedure, shortened: as §3
# Cavia porcellus [7] = assay: Antitussive activity was evaluated by inhibition of irritant citric acid aerosol-induced coughing in guinea pig upon oral administration at 30 mg/kg dose; assay type: functional; procedure, shortened: as §1
# Cavia porcellus [8] = assay: Antitussive activity was evaluated by inhibition of irritant electrically-induced coughing by (po) administration in guinea pig; assay type: functional; procedure, shortened: as §3
# Cavia porcellus [9] = assay: Antitussive activity was evaluated by inhibition of irritant aerosol-induced coughing by (po) administration in guinea pig; assay type: functional; procedure, shortened: as §1
smiles,measurement,setting,value
CCN(CC)CCNC(=O)CC(=O)N1CCSC1COc1ccccc1OC (stereo not drawn),ED50,Cavia porcellus [1],56 mg/kg
same,LD50,[2],250 mg/kg
same,inhibition in vivo at 30 mg/kg,Cavia porcellus [3],< 20%
COc1ccccc1OCC1SCCN1C(=O)CSC(=O)CN1CCN(C)CC1 (stereo not drawn),inhibition in vivo at 30 mg/kg,Cavia porcellus [4],< 20%
same,LD50,[5],> 1000 mg/kg
COc1ccccc1OCC1SCCN1C(=O)/C=C/c1ccc(O)c(O)c1 (stereo not drawn),inhibition in vivo at 30 mg/kg,Cavia porcellus [4],< 20%
same,LD50,[5],> 1000 mg/kg
COc1ccccc1OCC1SCCN1C(=O)CC(C)=O (stereo not drawn),ED50,Cavia porcellus [1],30 mg/kg
same,LD50,[2],> 1000 mg/kg
same,ED50,Cavia porcellus [6],26 mg/kg
COc1ccc(OCC2SCCN2C(=O)Cn2ccnc2)cc1 (stereo not drawn),ED50,Cavia porcellus [1],48 mg/kg
same,LD50,[2],> 1000 mg/kg
CCOCCOCC(=O)N1CCSC1COc1ccccc1OC (stereo not drawn),inhibition in vivo at 30 mg/kg,Cavia porcellus [7],< 20%
same,LD50,[2],916 mg/kg
COc1ccccc1OCC1SCCN1C(=O)C(C)(C)C (stereo not drawn),LD50,[2],> 1000 mg/kg
same,ED50,Cavia porcellus [6],24 mg/kg
COc1ccccc1OCC1N(C(=O)C[S+](C)[O-])CC[S+]1[O-] (stereo not drawn),LD50,[2],> 1000 mg/kg
COc1ccccc1OCC1SCCN1C(=O)CC(=O)NCc1ccccn1 (stereo not drawn),ED50,Cavia porcellus [1],26 mg/kg
same,ED50,Cavia porcellus [6],64 mg/kg
OCC(O)CN1CCN(c2ccccc2)CC1 (stereo not drawn) [DROPROPIZINE],ED50,Cavia porcellus [1],144 mg/kg
same,ED50,Cavia porcellus [6],32 mg/kg
CNC(=O)CC(=O)N1CCSC1COc1ccccc1OC (stereo not drawn),ED50,Cavia porcellus [1],21 mg/kg
same,LD50,[2],> 1000 mg/kg
same,ED50,Cavia porcellus [6],22 mg/kg
COc1ccccc1OCC1SCCN1C(=O)CC(=O)O (stereo not drawn),ED50,Cavia porcellus [1],20 mg/kg
same,LD50,[2],> 1000 mg/kg
same,inhibition in vivo at 30 mg/kg,Cavia porcellus [3],< 20%
CC(=O)SCC(=O)Oc1ccccc1CCC1SCCN1C(=O)CSC(C)=O (stereo not drawn),inhibition in vivo at 30 mg/kg,Cavia porcellus [4],< 20%
same,LD50,[5],> 1000 mg/kg
COc1ccc2c(c1)[C@]13CCCC[C@@H]1[C@H](C2)N(C)CC3 [DEXTROMETHORPHAN],ED50,Cavia porcellus [8],16 mg/kg
same,ED50,Cavia porcellus [9],48 mg/kg
CCOC(=O)[C@@H]1CSC(COc2ccccc2OC)N1C(=O)CSC(C)=O (stereo partly drawn),inhibition in vivo at 30 mg/kg,Cavia porcellus [4],< 20%
same,LD50,[5],672 mg/kg
CCOC(=O)CC(=O)N1CCS(=O)(=O)C1COc1ccccc1OC (stereo not drawn),ED50,Cavia porcellus [1],28 mg/kg
same,LD50,[2],> 1000 mg/kg
same,inhibition in vivo at 30 mg/kg,Cavia porcellus [3],< 20%
COc1ccccc1OCC1SCCN1C(=O)CN.Cl (stereo not drawn),ED50,Cavia porcellus [1],57 mg/kg
same,LD50,[2],585 mg/kg
COc1ccccc1OCC1NCCS1 (stereo not drawn),LD50,[2],> 1000 mg/kg
Oc1ccccc1OCC1NCCS1 (stereo not drawn),LD50,[2],> 1000 mg/kg
O=C(Cn1ccnc1)N1CCSC1COc1ccccc1O (stereo not drawn),ED50,Cavia porcellus [6],27 mg/kg
CC(=O)SCC(=O)N1CCSC1COc1ccccc1C (stereo not drawn),inhibition in vivo at 30 mg/kg,Cavia porcellus [4],< 20%
same,LD50,[5],> 1000 mg/kg
COc1ccccc1OCC1SCCN1C(=O)CSC(=O)c1cc(OC)c(OC)c(OC)c1 (stereo not drawn),inhibition in vivo at 30 mg/kg,Cavia porcellus [4],< 20%
same,LD50,[5],> 1000 mg/kg
COc1ccccc1OCC1SCCN1C(C)=O (stereo not drawn),ED50,Cavia porcellus [1],46 mg/kg
same,LD50,[2],552 mg/kg
CCOC(=O)CC(=O)N1CCSC1COc1ccccc1OC (stereo not drawn) [MOGUISTEINE],ED50,Cavia porcellus [1],21 mg/kg
same,LD50,[2],> 1000 mg/kg
same,ED50,Cavia porcellus [6],11 mg/kg
CCOC(=O)C(C)(C)C(=O)N1CCSC1COc1ccccc1OC (stereo not drawn),ED50,Cavia porcellus [1],61 mg/kg
same,LD50,[2],> 1000 mg/kg
same,ED50,Cavia porcellus [6],48 mg/kg
COc1ccccc1OCC1N(C(=O)CSC(C)=O)CC[S+]1[O-] (stereo not drawn),inhibition in vivo at 30 mg/kg,Cavia porcellus [4],< 20%
same,LD50,[5],620 mg/kg
COc1ccccc1OCC1SCCN1C(=O)CS (stereo not drawn),inhibition in vivo at 30 mg/kg,Cavia porcellus [7],< 20%
CCCC(=O)CC(=O)N1CCSC1COc1ccccc1OC (stereo not drawn),ED50,Cavia porcellus [1],42 mg/kg
COc1ccccc1OCC1SCCN1C(=O)C(C)SC(C)=O (stereo not drawn),inhibition in vivo at 30 mg/kg,Cavia porcellus [4],< 20%
same,LD50,[5],> 1000 mg/kg
C=CC(=O)N1CCSC1COc1ccccc1OC (stereo not drawn),ED50,Cavia porcellus [1],74 mg/kg
same,LD50,[2],718 mg/kg
CCOC(=O)CC(=O)N1CCSC1COc1ccccc1O (stereo not drawn),ED50,Cavia porcellus [1],20 mg/kg
same,LD50,[2],> 1000 mg/kg
COc1ccccc1OCC1SCCN1C(=O)CSC(C)=O (stereo not drawn) [GUAISTEINE],ED50,Cavia porcellus [8],17 mg/kg
same,LD50,[5],> 1000 mg/kg
same,ED50,Cavia porcellus [9],26 mg/kg
COc1ccccc1OCC1SCCN1C(=O)CN1CCOCC1.Cl (stereo not drawn),inhibition in vivo at 30 mg/kg,Cavia porcellus [7],< 20%
same,LD50,[2],612 mg/kg
